# Test results taken from ChEMBL document CHEMBL5653631, “A Potent and Selective ULK1 Inhibitor Suppresses Autophagy and Sensitizes Cancer Cells to Nutrient Stress” (iScience, 2018).
# Legend:
# [1] = biological target: SRSF protein kinase 3 (Homo sapiens) (UniProt Q9UPE1); test: Inhibition of human recombinant MSSK1 at 40 nM in presence of ATP by radiometric assay relative to control
# [2] = biological target: T1, Receptor-interacting serine/threonine-protein kinase 1 (Homo sapiens) (UniProt Q13546); test: Inhibition of human recombinant RIPK1 at 40 nM in presence of ATP by radiometric assay relative to control
# T1 sequence (whole entry): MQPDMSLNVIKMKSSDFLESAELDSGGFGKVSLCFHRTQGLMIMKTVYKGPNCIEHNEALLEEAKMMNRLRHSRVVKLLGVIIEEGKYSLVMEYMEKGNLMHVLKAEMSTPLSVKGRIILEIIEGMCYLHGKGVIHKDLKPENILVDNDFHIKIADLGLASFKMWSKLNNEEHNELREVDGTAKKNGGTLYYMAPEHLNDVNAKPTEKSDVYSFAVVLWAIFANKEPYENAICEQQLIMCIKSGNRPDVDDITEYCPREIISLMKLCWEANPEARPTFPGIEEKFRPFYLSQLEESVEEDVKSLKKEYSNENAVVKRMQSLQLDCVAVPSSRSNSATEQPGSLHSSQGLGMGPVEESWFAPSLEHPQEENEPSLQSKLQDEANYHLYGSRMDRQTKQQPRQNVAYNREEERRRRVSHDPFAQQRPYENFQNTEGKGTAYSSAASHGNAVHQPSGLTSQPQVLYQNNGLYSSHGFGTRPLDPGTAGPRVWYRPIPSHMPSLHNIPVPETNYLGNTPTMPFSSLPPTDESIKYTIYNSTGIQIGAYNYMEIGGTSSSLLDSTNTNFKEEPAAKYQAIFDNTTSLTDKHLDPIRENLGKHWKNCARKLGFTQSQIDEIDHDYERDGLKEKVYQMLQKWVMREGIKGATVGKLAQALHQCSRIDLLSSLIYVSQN
# [3] = biological target: Serine/threonine-protein kinase PAK 3 (Homo sapiens) (UniProt O75914); test: Inhibition of human recombinant PAK3 at 40 nM in presence of ATP by radiometric assay relative to control
# [4] = biological target: T2, Cytoplasmic tyrosine-protein kinase BMX (Homo sapiens) (UniProt P51813); test: Inhibition of human recombinant BMX at 40 nM related to control ULK1
# T2 sequence (whole entry): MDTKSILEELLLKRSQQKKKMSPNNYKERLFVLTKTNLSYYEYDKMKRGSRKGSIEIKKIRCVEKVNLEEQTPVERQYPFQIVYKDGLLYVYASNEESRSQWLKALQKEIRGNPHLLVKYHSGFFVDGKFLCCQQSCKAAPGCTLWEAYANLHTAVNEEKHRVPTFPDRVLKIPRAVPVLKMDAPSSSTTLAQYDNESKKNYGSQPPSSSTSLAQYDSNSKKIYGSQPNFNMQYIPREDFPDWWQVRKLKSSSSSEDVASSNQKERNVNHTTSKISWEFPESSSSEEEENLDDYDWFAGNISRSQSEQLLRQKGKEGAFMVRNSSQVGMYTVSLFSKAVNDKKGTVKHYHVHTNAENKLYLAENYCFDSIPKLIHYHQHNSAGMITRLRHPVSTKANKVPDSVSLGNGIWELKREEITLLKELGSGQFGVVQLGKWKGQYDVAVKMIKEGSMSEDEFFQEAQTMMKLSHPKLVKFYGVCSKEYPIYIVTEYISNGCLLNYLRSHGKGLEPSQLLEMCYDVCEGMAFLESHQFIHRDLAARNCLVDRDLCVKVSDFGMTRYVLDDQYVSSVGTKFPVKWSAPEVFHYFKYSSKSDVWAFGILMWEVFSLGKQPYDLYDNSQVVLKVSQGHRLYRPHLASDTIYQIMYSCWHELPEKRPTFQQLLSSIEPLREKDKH
# [5] = biological target: LIM domain kinase 1 (Homo sapiens) (UniProt P53667); test: Inhibition of human recombinant LIMK1 at 40 nM in presence of ATP by radiometric assay relative to control
# Chain of LIM domain kinase 1 (Homo sapiens) (P53667 whole entry, looked up, the tested form may be a part, canonical isoform): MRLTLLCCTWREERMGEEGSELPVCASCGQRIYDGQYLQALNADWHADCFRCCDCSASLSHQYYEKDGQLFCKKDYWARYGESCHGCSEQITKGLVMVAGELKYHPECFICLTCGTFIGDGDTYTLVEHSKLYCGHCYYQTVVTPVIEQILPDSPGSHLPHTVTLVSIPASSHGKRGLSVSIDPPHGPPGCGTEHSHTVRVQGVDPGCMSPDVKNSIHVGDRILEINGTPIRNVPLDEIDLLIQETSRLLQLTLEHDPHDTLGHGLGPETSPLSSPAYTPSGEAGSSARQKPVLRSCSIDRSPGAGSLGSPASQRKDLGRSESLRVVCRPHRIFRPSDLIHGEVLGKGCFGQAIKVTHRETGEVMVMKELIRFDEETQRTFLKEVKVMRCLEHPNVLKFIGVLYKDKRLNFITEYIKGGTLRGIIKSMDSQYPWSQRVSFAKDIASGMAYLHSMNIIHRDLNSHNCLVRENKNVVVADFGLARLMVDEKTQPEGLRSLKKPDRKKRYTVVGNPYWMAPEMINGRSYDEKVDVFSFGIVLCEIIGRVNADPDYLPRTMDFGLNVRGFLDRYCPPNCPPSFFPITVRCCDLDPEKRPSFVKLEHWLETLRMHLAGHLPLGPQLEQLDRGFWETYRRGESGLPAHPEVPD
# [6] = biological target: Phosphorylase b kinase gamma catalytic chain, skeletal muscle/heart isoform (Homo sapiens) (UniProt Q16816); test: Inhibition of human recombinant PHKg1 at 15 nM in presence of ATP by radiometric assay relative to control
# Chain of Phosphorylase b kinase gamma catalytic chain, skeletal muscle/heart isoform (Homo sapiens) (Q16816 whole entry, looked up, canonical isoform): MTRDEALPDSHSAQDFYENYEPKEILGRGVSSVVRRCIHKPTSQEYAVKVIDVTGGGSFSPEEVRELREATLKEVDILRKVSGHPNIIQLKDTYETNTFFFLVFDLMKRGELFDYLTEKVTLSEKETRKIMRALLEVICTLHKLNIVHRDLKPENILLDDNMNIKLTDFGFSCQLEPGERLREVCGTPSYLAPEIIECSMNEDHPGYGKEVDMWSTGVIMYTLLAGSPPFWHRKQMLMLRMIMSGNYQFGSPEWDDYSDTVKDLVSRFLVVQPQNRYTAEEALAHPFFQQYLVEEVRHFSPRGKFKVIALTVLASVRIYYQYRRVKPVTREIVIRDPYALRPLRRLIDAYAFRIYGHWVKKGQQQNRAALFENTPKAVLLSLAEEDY
# [7] = biological target: Dual specificity protein kinase CLK3 (Homo sapiens) (UniProt P49761); test: Inhibition of human recombinant CLK3 at 15 nM in presence of ATP by radiometric assay relative to control
# [8] = biological target: Receptor-type tyrosine-protein kinase FLT3 (Homo sapiens) (UniProt P36888); test: Inhibition of human recombinant FLT3 at 15 nM in presence of ATP by radiometric assay relative to control
# [9] = biological target: Calcium/calmodulin-dependent protein kinase type 1B (Homo sapiens) (UniProt Q6P2M8); test: Inhibition of human recombinant CaMK1b at 15 nM in presence of ATP by radiometric assay relative to control
# Chain of Calcium/calmodulin-dependent protein kinase type 1B (Homo sapiens) (Q6P2M8 whole entry): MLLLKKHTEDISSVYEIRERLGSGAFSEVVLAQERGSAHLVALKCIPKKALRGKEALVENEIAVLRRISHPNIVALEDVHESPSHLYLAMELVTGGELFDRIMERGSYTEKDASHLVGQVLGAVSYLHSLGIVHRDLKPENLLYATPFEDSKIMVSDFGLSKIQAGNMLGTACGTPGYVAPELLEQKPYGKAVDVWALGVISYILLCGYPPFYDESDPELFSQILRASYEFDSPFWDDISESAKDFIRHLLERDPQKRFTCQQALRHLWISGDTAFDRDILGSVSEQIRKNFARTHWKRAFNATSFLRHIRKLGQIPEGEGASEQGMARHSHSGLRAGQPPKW
# [10] = biological target: Serine/threonine-protein kinase MARK2 (Homo sapiens) (UniProt Q7KZI7); test: Inhibition of human recombinant MARK2 at 500 nM related to control ULK1
# [11] = biological target: Serine/threonine-protein kinase WNK2 (Homo sapiens) (UniProt Q9Y3S1); test: Inhibition of human recombinant Wnk2 at 500 nM related to control ULK1
# [12] = biological target: T3, Aurora kinase A (Homo sapiens) (UniProt O14965); test: Inhibition of human recombinant AurA at 500 nM in presence of ATP by radiometric assay relative to control
# T3 sequence (whole entry): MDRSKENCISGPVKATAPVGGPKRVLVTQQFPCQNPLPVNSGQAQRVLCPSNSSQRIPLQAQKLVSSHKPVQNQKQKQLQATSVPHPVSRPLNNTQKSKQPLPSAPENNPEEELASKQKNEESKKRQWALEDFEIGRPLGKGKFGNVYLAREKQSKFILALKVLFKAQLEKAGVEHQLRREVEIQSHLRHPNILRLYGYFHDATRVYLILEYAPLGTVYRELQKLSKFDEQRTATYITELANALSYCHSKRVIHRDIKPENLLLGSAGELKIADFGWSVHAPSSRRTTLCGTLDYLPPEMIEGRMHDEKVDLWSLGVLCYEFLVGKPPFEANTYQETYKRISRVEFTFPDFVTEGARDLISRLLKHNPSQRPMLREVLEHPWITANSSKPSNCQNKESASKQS
# Procedure, shortened: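 Panel of 327 recombinant human kinases, each assayed in vitro by radiometric activity assay in duplicate at a single inhibitor concentration per compound, chosen with reference to its ULK1 inhibition. Activity remaining was expressed as percent of vehicle control, and percent inhibition was calculated as 100 minus percent activity remaining.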
# [13] = biological target: Tyrosine-protein kinase Fgr (Homo sapiens) (UniProt P09769); test: Inhibition of human recombinant FGR at 500 nM in presence of ATP by radiometric assay relative to control
# Chain of Tyrosine-protein kinase Fgr (Homo sapiens) (P09769 2-529 limits assumed): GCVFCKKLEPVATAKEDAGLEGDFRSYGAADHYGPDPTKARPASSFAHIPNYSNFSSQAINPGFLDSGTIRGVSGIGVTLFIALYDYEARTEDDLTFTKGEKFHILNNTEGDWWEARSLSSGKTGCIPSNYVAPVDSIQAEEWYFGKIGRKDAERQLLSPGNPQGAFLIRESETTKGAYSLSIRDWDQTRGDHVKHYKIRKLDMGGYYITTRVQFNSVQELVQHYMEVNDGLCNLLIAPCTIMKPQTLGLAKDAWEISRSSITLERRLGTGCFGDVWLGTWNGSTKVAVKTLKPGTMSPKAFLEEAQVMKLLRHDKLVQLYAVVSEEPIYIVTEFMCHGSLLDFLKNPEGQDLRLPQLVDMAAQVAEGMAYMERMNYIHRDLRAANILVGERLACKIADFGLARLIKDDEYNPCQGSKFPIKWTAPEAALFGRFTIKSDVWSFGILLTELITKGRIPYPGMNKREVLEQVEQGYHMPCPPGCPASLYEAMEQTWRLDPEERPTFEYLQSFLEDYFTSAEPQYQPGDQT
# [14] = biological target: High affinity nerve growth factor receptor (Homo sapiens) (UniProt P04629); test: Inhibition of human recombinant TRKA at 500 nM related to control ULK1
# Chain of High affinity nerve growth factor receptor (Homo sapiens) (P04629 33-796 limits assumed): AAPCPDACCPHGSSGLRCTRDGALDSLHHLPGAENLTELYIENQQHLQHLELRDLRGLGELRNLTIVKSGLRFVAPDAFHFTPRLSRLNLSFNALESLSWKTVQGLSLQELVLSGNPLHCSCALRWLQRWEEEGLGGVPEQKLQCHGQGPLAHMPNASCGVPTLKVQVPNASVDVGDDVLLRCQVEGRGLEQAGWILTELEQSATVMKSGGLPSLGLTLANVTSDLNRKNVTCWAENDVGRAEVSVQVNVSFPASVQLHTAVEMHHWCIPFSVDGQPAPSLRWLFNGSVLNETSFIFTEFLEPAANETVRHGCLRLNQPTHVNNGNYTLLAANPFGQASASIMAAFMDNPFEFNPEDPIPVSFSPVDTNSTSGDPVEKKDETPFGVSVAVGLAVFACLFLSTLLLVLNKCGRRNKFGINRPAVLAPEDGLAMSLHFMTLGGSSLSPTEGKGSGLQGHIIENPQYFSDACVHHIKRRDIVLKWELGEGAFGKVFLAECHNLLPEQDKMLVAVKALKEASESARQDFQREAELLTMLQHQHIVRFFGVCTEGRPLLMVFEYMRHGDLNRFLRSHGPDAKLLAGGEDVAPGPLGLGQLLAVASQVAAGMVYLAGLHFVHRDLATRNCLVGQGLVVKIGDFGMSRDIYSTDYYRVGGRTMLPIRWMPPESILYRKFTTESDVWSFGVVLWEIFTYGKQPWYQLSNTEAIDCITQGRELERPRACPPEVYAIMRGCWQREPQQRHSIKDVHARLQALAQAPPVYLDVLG
# [15] = biological target: Death-associated protein kinase 1 (Homo sapiens) (UniProt P53355); test: Inhibition of human recombinant DAPK1 at 500 nM in presence of ATP by radiometric assay relative to control
# Chain of Death-associated protein kinase 1 (Homo sapiens) (P53355 whole entry, looked up): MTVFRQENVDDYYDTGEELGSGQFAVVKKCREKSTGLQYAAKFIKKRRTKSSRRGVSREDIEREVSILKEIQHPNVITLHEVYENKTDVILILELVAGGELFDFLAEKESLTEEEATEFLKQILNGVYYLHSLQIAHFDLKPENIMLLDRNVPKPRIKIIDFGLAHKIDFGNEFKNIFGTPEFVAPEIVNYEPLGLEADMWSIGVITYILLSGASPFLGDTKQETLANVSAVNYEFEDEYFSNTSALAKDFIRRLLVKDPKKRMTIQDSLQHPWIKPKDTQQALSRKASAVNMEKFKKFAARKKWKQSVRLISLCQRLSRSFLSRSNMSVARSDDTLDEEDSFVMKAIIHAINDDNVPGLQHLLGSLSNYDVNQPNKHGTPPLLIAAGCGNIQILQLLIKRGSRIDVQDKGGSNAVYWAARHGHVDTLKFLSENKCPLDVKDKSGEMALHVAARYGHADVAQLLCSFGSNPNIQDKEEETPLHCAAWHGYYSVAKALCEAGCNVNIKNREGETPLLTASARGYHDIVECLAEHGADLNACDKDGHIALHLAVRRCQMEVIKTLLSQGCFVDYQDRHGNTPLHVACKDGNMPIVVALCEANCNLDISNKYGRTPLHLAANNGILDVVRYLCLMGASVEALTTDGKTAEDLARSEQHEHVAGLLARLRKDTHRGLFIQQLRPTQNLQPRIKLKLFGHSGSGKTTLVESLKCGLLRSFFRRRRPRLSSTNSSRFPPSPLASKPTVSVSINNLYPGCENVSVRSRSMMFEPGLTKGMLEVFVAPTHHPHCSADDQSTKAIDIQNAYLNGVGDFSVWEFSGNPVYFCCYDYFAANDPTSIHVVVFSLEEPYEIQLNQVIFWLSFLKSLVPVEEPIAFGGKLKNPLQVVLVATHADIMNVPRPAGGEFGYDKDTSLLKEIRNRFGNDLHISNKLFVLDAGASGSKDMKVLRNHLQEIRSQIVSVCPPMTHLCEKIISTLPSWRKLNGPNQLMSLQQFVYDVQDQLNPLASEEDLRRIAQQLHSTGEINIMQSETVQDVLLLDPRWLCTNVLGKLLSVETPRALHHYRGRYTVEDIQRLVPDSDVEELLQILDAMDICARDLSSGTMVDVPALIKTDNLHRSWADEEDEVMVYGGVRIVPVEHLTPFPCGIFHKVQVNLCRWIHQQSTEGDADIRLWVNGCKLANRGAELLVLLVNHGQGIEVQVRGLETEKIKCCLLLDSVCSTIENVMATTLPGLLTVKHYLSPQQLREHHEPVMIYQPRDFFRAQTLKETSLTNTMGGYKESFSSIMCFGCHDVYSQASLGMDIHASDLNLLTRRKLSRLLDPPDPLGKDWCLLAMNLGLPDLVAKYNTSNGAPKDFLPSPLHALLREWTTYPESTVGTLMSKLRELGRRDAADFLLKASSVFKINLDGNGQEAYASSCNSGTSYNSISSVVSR
# Chain of SRSF protein kinase 3 (Homo sapiens) (Q9UPE1 whole entry): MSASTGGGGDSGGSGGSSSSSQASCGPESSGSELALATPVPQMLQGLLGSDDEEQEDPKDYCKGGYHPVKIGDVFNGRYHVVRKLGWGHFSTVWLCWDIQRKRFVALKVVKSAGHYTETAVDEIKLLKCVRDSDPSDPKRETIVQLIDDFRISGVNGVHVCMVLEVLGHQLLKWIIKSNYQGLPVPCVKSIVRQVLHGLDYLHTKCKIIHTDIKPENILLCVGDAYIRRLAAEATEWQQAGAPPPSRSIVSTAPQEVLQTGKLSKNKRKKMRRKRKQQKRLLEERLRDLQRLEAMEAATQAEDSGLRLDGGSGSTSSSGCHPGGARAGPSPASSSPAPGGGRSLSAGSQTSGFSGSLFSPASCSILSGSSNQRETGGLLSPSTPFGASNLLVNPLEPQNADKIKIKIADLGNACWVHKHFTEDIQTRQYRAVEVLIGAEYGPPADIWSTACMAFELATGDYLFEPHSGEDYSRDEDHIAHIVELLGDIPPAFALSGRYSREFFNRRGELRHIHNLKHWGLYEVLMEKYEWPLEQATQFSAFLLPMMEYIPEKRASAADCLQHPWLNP
structure (smiles),measurement,setting,value
O=C(N[C@@H](C1CC1)C(F)(F)F)c1cc(-c2cnn3cc(-c4ccc(F)cc4)cnc23)cs1,inhibition,[1],13%
same,inhibition,[2],2%
same,inhibition,[3],0%
same,fold change (FC),[4],0.05
same,inhibition,[5],15%
CC(C)[C@H](NC(=O)c1cc(-c2cnn3cc(-c4ccc(OCCN5CCCCC5)cc4)cnc23)cs1)C(F)(F)F,inhibition,[6],51%
same,inhibition,[7],1%
same,inhibition,[8],68%
same,inhibition,[9],0%
CNC(=O)c1ccccc1Oc1nc(Nc2cc(OC)c(OC)c(OC)c2)ncc1Br,fold change (FC),[10],0.68
same,fold change (FC),[11],0.01
same,inhibition,[12],80%
same,inhibition,[13],8%
same,fold change (FC),[14],0.7
same,inhibition,[15],0%
